Measurements: ChEMBL document CHEMBL4823317, “Synthesis, in vitro cytotoxicity and biological evaluation of twenty novel 1,3-benzenedisulfonyl piperazines as antiplatelet agents” (Bioorg Med Chem, 2021)

How the values were obtained:
[1] = system: Blood; test: Anti-platelet aggregation activity in rabbit venous blood assessed as inhibition of ADP-induced aggregation at 1.3 uM pre-treated for 2 mins followed by ADP addition by Born turbidimetric method relative to control; format: functional; conditions: Oryctolagus cuniculus
Method in brief: (§1)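 Platelet-rich plasma from male rabbit (2–3 kg) ear-vein blood, citrate anticoagulated (3.8%, 9:1), spun 1000 rpm 10 min at room temperature; platelet-poor plasma (3000 rpm 10 min) as blank. Compound at 1.3 µM, from DMSO solution (DMSO 0.5% v/v vehicle control), preincubated 2 min in PRP before inducer. Inhibition% = (1 − D/S) × 100, where S is aggregation with solvent.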

[2] = system: Blood; test: Anti-platelet aggregation activity in rabbit venous blood assessed as inhibition of arachidonic acid-induced aggregation at 1.3 uM pre-treated for 2 mins followed by ADP addition by Born turbidimetric method relative to control; format: functional; conditions: Oryctolagus cuniculus; method in brief: as §1
[3] = system: Blood; test: Anti-platelet aggregation activity in rabbit venous blood assessed as inhibition of collagen-induced aggregation at 1.3 uM pre-treated for 2 mins followed by ADP addition by Born turbidimetric method relative to control; format: functional; conditions: Oryctolagus cuniculus; method in brief: as §1
[4] = system: Blood; test: Anti-platelet aggregation activity in rabbit venous blood assessed as inhibition of ADP-induced aggregation pre-treated for 2 mins followed by ADP addition by Born turbidimetric method; format: functional, tissue-based; conditions: Oryctolagus cuniculus
Method in brief: (§2)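 Rabbit PRP Born turbidimetry with the same 2 min compound preincubation. ADP or arachidonic acid as inducer. Compounds tested at 1.3, 0.65 and 0.325 µM. Inhibition% = (1 − D/S) × 100 versus the solvent control, and IC50 calculated from these inhibition rates.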

[5] = system: Blood; test: Anti-platelet aggregation activity in rabbit venous blood assessed as inhibition of arachidonic acid-induced aggregation pre-treated for 2 mins followed by ADP addition by Born turbidimetric method; format: functional, tissue-based; conditions: Oryctolagus cuniculus; method in brief: as §2
[6] = Cytotoxicity against mouse L929 cells assessed as cell survival at 10 uM incubated for 48 hrs by CCK-8 assay relative to control; format: cell-based; conditions: read-out: Activity
Method in brief: (§3)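 L929 mouse fibroblasts seeded at 10,000 cells/well in RPMI-1640 and allowed to attach 24 h at 37 °C. Compounds then added at 10 and 100 µM for 48 h at 37 °C. Medium replaced with fresh medium, CCK-8 added, 30 min further incubation, absorbance read at 450 nm. Viability = Abs(test)/Abs(control) × 100%.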

[7] = Cytotoxicity against mouse L929 cells assessed as cell survival at 100 uM incubated for 48 hrs by CCK-8 assay relative to control; format: cell-based; conditions: read-out: Activity; method in brief: as §3

| IC50 [4] [nM] | IC50 [5] [nM] | SMILES | inhibition at 1.3 µM [1] [%] | inhibition at 1.3 µM [2] [%] | inhibition at 1.3 µM [3] [%] | viability at 48 h, 10 µM [6] [%] | viability at 48 h, 100 µM [7] [%] |
| --- | --- | --- | --- | --- | --- | --- | --- |
| 1150 | 330 | COc1ccc(S(=O)(=O)N2CCN(Cc3ccccc3)CC2)cc1S(=O)(=O)N1CCN(Cc2ccccc2)CC1 | 33.2 | 38.5 | 22.8 | 55.6 | 22.2 |
| – | 680 | COc1ccc(S(=O)(=O)N2CCN(c3ccc(C)cc3)CC2)cc1S(=O)(=O)N1CCN(c2ccc(C)cc2)CC1 | 30.4 | 34.1 | 32.6 | – | – |
| – | 710 | COc1ccc(S(=O)(=O)N2CCN(c3cccc(C)c3)CC2)cc1S(=O)(=O)N1CCN(c2cccc(C)c2)CC1 | 21.1 | 33.7 | 54.2 | 85.2 | 66.7 |
| 980 | – | COc1ccc(S(=O)(=O)N2CCN(C)CC2)cc1S(=O)(=O)N1CCN(C)CC1 | 38.2 | 29.5 | 52.6 | 77.8 | 33.3 |
| 950 | 360 | COc1ccc(S(=O)(=O)N2CCN(c3ccccc3C)CC2)cc1S(=O)(=O)N1CCN(c2ccccc2C)CC1 | 38.9 | 36.9 | 32.1 | – | – |
| 910 | – | CCOc1ccc(S(=O)(=O)N2CCN(c3ccccc3)CC2)cc1S(=O)(=O)N1CCN(c2ccccc2)CC1 | 40.1 | 23.6 | 26.9 | – | – |
| 720 | 260 | CCOc1ccc(S(=O)(=O)N2CCN(c3ccc(C)cc3)CC2)cc1S(=O)(=O)N1CCN(c2ccc(C)cc2)CC1 | 43.6 | 43 | 28.5 | 51.8 | 7.4 |
| – | 650 | CCOc1ccc(S(=O)(=O)N2CCN(c3ccccc3C)CC2)cc1S(=O)(=O)N1CCN(c2ccccc2C)CC1 | 28.9 | 33.1 | 41.6 | – | – |
| 800 | – | CCOc1ccc(S(=O)(=O)N2CCN(C(C)C)CC2)cc1S(=O)(=O)N1CCN(C(C)C)CC1 | 36.4 | 24.9 | 39 | – | – |
| 440 | 430 | CC(=O)Oc1ccccc1C(=O)O [ASPIRIN] | 46.3 | 38.5 | 49.1 | – | – |
| 470 | 340 | COc1ccc(C(=O)NCc2cccnc2)cc1C(=O)NCc1cccnc1 [PICOTAMIDE] | 45.5 | 37.1 | 49.2 | – | – |

The next lines start with the molecule.

| SMILES | IC50 [4] [nM] | IC50 [5] [nM] | inhibition at 1.3 µM [1] [%] | inhibition at 1.3 µM [2] [%] | inhibition at 1.3 µM [3] [%] | viability at 48 h, 10 µM [6] [%] | viability at 48 h, 100 µM [7] [%] |
| --- | --- | --- | --- | --- | --- | --- | --- |
| CCN1CCN(S(=O)(=O)c2ccc(OC)c(S(=O)(=O)N3CCN(CC)CC3)c2)CC1 | – | – | 24.3 | 22.4 | 42.6 | – | – |
| CCOc1ccc(S(=O)(=O)N2CCN(CC)CC2)cc1S(=O)(=O)N1CCN(CC)CC1 | – | – | 28.8 | 29.9 | 41.7 | – | – |
| COc1ccc(S(=O)(=O)N2CCN(C(C)C)CC2)cc1S(=O)(=O)N1CCN(C(C)C)CC1 | – | – | 28.4 | 27.1 | 49.4 | – | – |
| CCOc1ccc(S(=O)(=O)N2CCN(Cc3ccccc3)CC2)cc1S(=O)(=O)N1CCN(Cc2ccccc2)CC1 | – | – | 24 | 20.1 | 49.8 | 55.6 | 22.2 |
| COc1ccccc1N1CCN(S(=O)(=O)c2ccc(OC)c(S(=O)(=O)N3CCN(c4ccccc4OC)CC3)c2)CC1 | – | – | 28.7 | 28.1 | 27.6 | – | – |
| CCOc1ccc(S(=O)(=O)N2CCN(c3ccccc3F)CC2)cc1S(=O)(=O)N1CCN(c2ccccc2F)CC1 | – | – | 21 | 25.8 | 50.3 | 70.4 | 3.7 |
| COc1ccc(S(=O)(=O)N2CCN(c3ccccc3F)CC2)cc1S(=O)(=O)N1CCN(c2ccccc2F)CC1 | – | 480 | 28 | 40.6 | 28.8 | 77.8 | 66.7 |
| CCOc1ccc(S(=O)(=O)N2CCN(c3ccccc3OC)CC2)cc1S(=O)(=O)N1CCN(c2ccccc2OC)CC1 | – | – | 25.5 | 23.1 | 25.2 | – | – |
| CCOc1ccc(S(=O)(=O)N2CCN(C)CC2)cc1S(=O)(=O)N1CCN(C)CC1 | – | – | 24.5 | 18.1 | 29.5 | – | – |
| CCOc1ccc(S(=O)(=O)N2CCN(c3cccc(C)c3)CC2)cc1S(=O)(=O)N1CCN(c2cccc(C)c2)CC1 | 450 | 430 | 50.3 | 34.8 | 48.8 | 56.6 | 33.3 |
| COc1ccc(S(=O)(=O)N2CCN(c3ccccc3)CC2)cc1S(=O)(=O)N1CCN(c2ccccc2)CC1 | – | – | 27.9 | 15.7 | 20.4 | – | – |
